{"source": "ChEMBL document CHEMBL3272226", "about": "“Synthesis and dopaminergic activity of (+/-)-, (+)-, and (-)-2-dipropylamino-5-hydroxy-1,2,3,4-tetrahydronaphthalene” (1976)", "key": {"Rattus norvegicus [1]": {"tested_on": "Rattus norvegicus", "test": "Dopaminergic activity in (+)-6-(dipropylamino)-5,6,7,8-tetrahydronaphthalen-1-ol-pretreated sc dosed Sprague-Dawley rat assessed as induction of stereotyped behavior administered for 30 to 50 mins", "type": "functional, organism-based", "outline": "(§1)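 Sprague-Dawley male rats, three per dose, dosed sc with HCl or HI salts in saline (doses as free base); minimum dose inducing stereotyped behavior lasting 30-50 min determined.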"}, "Canis familiaris [2]": {"tested_on": "Canis familiaris", "test": "Dopaminergic activity in (+)-6-(dipropylamino)-5,6,7,8-tetrahydronaphthalen-1-ol-pretreated dog assessed as induction of emesis administered intramuscularly measured up to 20 hrs", "type": "functional, organism-based", "details": "Canis lupus familiaris", "outline": "(§2)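 Dogs, three to five per dose, given im injection of test solutions (HCl or HI salts dissolved in saline, doses as free base); minimum emetic dose determined.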"}, "Rattus norvegicus [3]": {"tested_on": "Rattus norvegicus", "test": "Dopaminergic activity in sc dosed Sprague-Dawley rat assessed as induction of stereotyped behavior administered for 30 to 50 mins", "type": "functional", "details": "for minimal effective dose: Rattus norvegicus, Sprague-Dawley, sc, read-out: MED", "outline": "as §1"}, "Canis familiaris [4]": {"tested_on": "Canis familiaris", "test": "Dopaminergic activity in dog assessed as induction of emesis administered intramuscularly measured up to 20 hrs", "type": "functional, Canis lupus familiaris", "details": "for minimal effective dose: Canis lupus familiaris, im, 20 h, read-out: MED", "outline": "as §2"}}, "note": "Calls of active or inactive are those of the source. No cut-off for these calls is given here.", "data": [{"smiles": "CN1CCc2cccc3c2[C@H]1Cc1ccc(O)c(O)c1-3", "values": [{"measurement": "Activity", "setting": "Rattus norvegicus [1]", "result": "Active"}, {"measurement": "Activity", "setting": "Canis familiaris [2]", "result": "Active"}]}, {"smiles": "CCCN(CCC)C1CCc2cc(O)ccc2C1", "note": "(racemic)", "values": [{"measurement": "minimal effective dose", "setting": "Rattus norvegicus [3]", "result": 13, "unit": "mg/kg"}, {"measurement": "minimal effective dose", "setting": "Canis familiaris [4]", "result": 0.036, "unit": "mg/kg"}]}, {"smiles": "CCCN(CCC)C1CCc2ccc(O)cc2C1", "note": "(racemic)", "values": [{"measurement": "minimal effective dose", "setting": "Rattus norvegicus [3]", "result": 23, "unit": "mg/kg"}, {"measurement": "minimal effective dose", "setting": "Canis familiaris [4]", "result": 0.013, "unit": "mg/kg"}]}, {"smiles": "CCCN(CCC)C1CCc2c(O)cccc2C1", "note": "(racemic) [5-OH-DPAT]", "values": [{"measurement": "MED", "setting": "Rattus norvegicus [3]", "result": 0.09, "unit": "mg/kg"}, {"measurement": "MED", "setting": "Canis familiaris [4]", "result": 0.004, "unit": "mg/kg"}]}, {"smiles": "CCCN(CCC)C1CCc2c(O)cccc2C1", "note": "(single isomer, unassigned; (+)) [5-OH-DPAT]", "values": [{"measurement": "MED", "setting": "Rattus norvegicus [3]", "result": ">1.8", "unit": "mg/kg"}, {"measurement": "MED", "setting": "Canis familiaris [4]", "result": ">0.08", "unit": "mg/kg"}]}, {"smiles": "CCCN(CCC)C1CCc2c(O)cccc2C1", "note": "(single isomer, unassigned; (-))", "values": [{"measurement": "Activity", "setting": "Rattus norvegicus [1]", "result": "Active"}, {"measurement": "Activity", "setting": "Canis familiaris [2]", "result": "Active"}]}, {"smiles": "CCCN(CCC)C1CCc2c(O)cccc2C1", "note": "(single isomer, unassigned; (-)) [5-OH-DPAT]", "values": [{"measurement": "MED", "setting": "Rattus norvegicus [3]", "result": 0.05, "unit": "mg/kg"}, {"measurement": "MED", "setting": "Canis familiaris [4]", "result": 0.002, "unit": "mg/kg"}]}]}
